Results from ChEMBL document CHEMBL1155547, “New aminopropandiol derivatives as orally available and short-acting calcium-sensing receptor antagonists” (Bioorg Med Chem Lett, 2010).
Activity calls are given as the source filed them. No cut-off for these calls is given here.

Key:
[1] = molecular target: T1, Extracellular calcium-sensing receptor (Homo sapiens, UniProt P41180); test: Antagonist activity at human CaSR expressed in rat PC12 cells transfected with zif promoter/luciferase by reporter gene assay; type: functional, cell-based, PC-12
T1 sequence (P41180 whole entry): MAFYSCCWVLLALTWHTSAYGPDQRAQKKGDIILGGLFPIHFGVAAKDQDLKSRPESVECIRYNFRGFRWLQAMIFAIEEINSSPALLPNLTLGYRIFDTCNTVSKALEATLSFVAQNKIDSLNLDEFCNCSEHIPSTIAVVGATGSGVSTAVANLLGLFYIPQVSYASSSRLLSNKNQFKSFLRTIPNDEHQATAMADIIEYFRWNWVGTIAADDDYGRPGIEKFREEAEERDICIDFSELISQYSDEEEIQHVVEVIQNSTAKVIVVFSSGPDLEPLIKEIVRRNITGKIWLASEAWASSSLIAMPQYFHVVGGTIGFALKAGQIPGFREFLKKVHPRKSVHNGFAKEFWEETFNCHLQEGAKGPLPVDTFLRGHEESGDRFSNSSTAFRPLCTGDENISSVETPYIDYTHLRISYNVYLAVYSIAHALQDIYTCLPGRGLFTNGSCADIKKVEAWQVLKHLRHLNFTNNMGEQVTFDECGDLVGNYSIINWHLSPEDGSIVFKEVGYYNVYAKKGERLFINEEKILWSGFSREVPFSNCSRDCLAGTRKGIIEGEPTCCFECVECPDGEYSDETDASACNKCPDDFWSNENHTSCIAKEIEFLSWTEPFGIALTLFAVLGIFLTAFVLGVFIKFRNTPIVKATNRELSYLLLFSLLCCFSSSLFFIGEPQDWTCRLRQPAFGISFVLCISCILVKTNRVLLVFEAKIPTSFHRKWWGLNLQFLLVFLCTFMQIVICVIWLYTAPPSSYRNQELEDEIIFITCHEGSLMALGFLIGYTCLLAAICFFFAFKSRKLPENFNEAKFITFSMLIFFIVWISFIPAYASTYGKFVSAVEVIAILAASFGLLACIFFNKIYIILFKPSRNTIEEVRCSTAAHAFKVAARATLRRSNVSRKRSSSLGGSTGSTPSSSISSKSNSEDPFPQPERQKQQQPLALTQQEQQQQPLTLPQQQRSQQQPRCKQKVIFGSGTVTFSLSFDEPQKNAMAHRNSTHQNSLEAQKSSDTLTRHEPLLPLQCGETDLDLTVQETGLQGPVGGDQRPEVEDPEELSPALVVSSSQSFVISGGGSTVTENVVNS
In short: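 Human CaSR antagonism measured by luciferase reporter gene assay in PC12h cells transfected with zif promoter/luciferase and hCaSR plasmids. IC50 values are means of two or more experiments.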

[2] = test system: Rattus norvegicus; test: Increase of serum PTH (1-34) level in Sprague-Dawley rat at 100 mg/kg, po after 30 and 60 mins by ELISA relative to NPS 2143; type: functional
In short: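 Sprague–Dawley rats (n = 5) were dosed orally at 100 mg/kg. Serum PTH 1–34 rise over basal at 30 and 60 min was measured by rat PTH 1–34 ELISA. The rise was scored against a reference calcilytic given at 100 mg/kg po: ++ >80%, + 50–80%, N.E. <50% of the reference increase.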

[3] = test system: Rattus norvegicus; test: Increase of serum PTH (1-34) level in Sprague-Dawley rat at 100 mg/kg, po after 30 and 60 mins by ELISA; type: functional
In short: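 Sprague–Dawley rats (n = 5) were dosed orally at 100 mg/kg. Endogenous PTH 1–34 was measured by rat PTH 1–34 ELISA. The value is the increase over basal level at 30 min and 60 min after dosing.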

[4] = test system: Rattus norvegicus; test: Increase of plasma PTH (1-84) level in Sprague-Dawley rat at 10 mg/kg, po after 2 hrs by ELISA
[5] = test system: Rattus norvegicus; test: Increase of plasma PTH (1-84) level in Sprague-Dawley rat at 10 mg/kg, po after 30 mins by ELISA
[6] = Half life in rat at 10 mg/kg, po; type: ADME, organism-based; parameters: dose 10 mg/kg, route oral; settings: in vivo
[7] = Tmax in rat at 10 mg/kg, po; type: ADME, organism-based; parameters: dose 10 mg/kg, route oral; settings: in vivo
[8] = Cmax in rat at 10 mg/kg, po; type: ADME, organism-based; parameters: dose 10 mg/kg, route oral; settings: in vivo
[9] = Bioavailability in rat at 10 mg/kg, po; type: ADME, organism-based; settings: in vivo
[10] = molecular target: Cytochrome P450 2D6 (Homo sapiens, UniProt P10635); test: Inhibition of CYP2D6; type: ADME
Sequence of Cytochrome P450 2D6 (P10635 whole entry): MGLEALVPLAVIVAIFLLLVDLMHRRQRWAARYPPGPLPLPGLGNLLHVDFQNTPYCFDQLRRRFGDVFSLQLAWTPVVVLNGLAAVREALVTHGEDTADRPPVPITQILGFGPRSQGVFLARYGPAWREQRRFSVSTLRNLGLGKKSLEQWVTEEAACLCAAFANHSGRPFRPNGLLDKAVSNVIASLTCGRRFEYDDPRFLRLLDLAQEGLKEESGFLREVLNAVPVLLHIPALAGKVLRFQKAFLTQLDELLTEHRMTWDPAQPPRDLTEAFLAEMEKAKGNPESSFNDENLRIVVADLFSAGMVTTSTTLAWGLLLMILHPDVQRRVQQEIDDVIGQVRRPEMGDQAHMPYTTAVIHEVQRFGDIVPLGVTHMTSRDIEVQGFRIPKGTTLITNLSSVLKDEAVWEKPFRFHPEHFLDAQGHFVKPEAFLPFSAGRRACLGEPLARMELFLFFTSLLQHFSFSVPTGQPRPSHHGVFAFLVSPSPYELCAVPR

Row | IC50 [1] | Compound | also measured
1 | 210 nM | C=CC(OC[C@H](O)CNC(C)(C)Cc1ccc2ccccc2c1)c1ccccc1 (some centres not stated) | 
2 | 70 nM | CC(C)(Cc1ccc2ccccc2c1)NC[C@@H](O)COC(c1ccccc1)C1CC1 (some centres not stated) | 
3 | 160 nM | CC(OC[C@H](O)CNC(C)(C)Cc1ccc2ccccc2c1)c1ccccc1C#N (some centres not stated) | Activity [2]: 50%
4 | 120 nM | COc1ccccc1C(C)OC[C@H](O)CNC(C)(C)Cc1ccc2ccccc2c1 (some centres not stated) | Activity [2]: >80%
5 | 92 nM | CCC(OC[C@H](O)CNC(C)(C)Cc1ccc2ccccc2c1)c1ccccc1 (some centres not stated) | 
6 | 26 nM | CC(C)(Cc1ccc2ccccc2c1)NC[C@@H](O)COc1cccc(Cl)c1C#N | Activity [3]: 10 pg/mL
7 | 570 nM | CC(C)(Cc1ccc2ccccc2c1)NC[C@@H](O)COC(c1ccccc1)C(C)(C)C (some centres not stated) | 
8 | 540 nM | CC(OC[C@H](O)CNC(C)(C)Cc1ccc2ccccc2c1)c1ccccc1[N+](=O)[O-] (some centres not stated) | Activity [2]: <50%
9 | 200 nM | Cc1ccccc1C(C)OC[C@H](O)CNC(C)(C)Cc1ccc2ccccc2c1 (some centres not stated) | Activity [2]: >80%
10 | 140 nM | CC(OC[C@H](O)CNC(C)(C)Cc1ccc2ccccc2c1)c1ccccc1Cl (some centres not stated) | Activity [2]: <50%
11 | 170 nM | Cc1cccc(C(C)OC[C@H](O)CNC(C)(C)Cc2ccc3ccccc3c2)c1 (some centres not stated) | Activity [2]: 50%
12 | 760 nM | Cc1ccccc1[C@@H](OC[C@@H](O)CNC(C)(C)Cc1ccc2ccccc2c1)C1CC1 | 
13 | 550 nM | CC(OC[C@H](O)CNC(C)(C)Cc1ccc2ccccc2c1)c1ccc2ccccc2c1 (some centres not stated) | 
14 | 23 nM | Cc1ccccc1[C@H](OC[C@H](O)CNC(C)(C)Cc1ccc2ccccc2c1)C1CC1 | Activity [4]: inactive; Activity [5]: Active; half-life [6]: 2 h; Tmax [7]: 1 h; Cmax [8]: 300 nM; bioavailability [9]: 13%; IC50 [10]: 500 nM
15 | 150 nM | CCCC(OC[C@H](O)CNC(C)(C)Cc1ccc2ccccc2c1)c1ccccc1 (some centres not stated) | 
16 | 300 nM | CC(CCOC[C@H](O)CNC(C)(C)Cc1ccc2ccccc2c1)c1ccccc1 (some centres not stated) | 
17 | 140 nM | Cc1ccc(C(C)OC[C@H](O)CNC(C)(C)Cc2ccc3ccccc3c2)cc1 (some centres not stated) | Activity [2]: <50%
18 | 440 nM | CC(Cc1ccccc1)OC[C@H](O)CNC(C)(C)Cc1ccc2ccccc2c1 (some centres not stated) | 

Row | IC50 [1] | Compound | also measured
19 |  | COc1ccccc1C(OC[C@H](O)CNC(C)(C)Cc1ccc2ccccc2c1)C1CC1 (some centres not stated) | Activity [2]: >80%
20 | 810 nM | CC(COC[C@H](O)CNC(C)(C)Cc1ccc2ccccc2c1)c1ccccc1 (some centres not stated) | 
21 | 310 nM | Cc1ccccc1[C@H](OC[C@@H](O)CNC(C)(C)Cc1ccc2ccccc2c1)C1CC1 | 
22 | 200 nM | CC(C)(Cc1ccc2ccccc2c1)NC[C@@H](O)COC(c1ccccc1)C1CCCC1 (some centres not stated) | 
23 | 220 nM | CC(OC[C@H](O)CNC(C)(C)Cc1ccc2ccccc2c1)c1cccc(Cl)c1 (some centres not stated) | Activity [2]: <50%
24 | 37 nM | Cc1ccccc1C(OC[C@H](O)CNC(C)(C)Cc1ccc2ccccc2c1)C1CC1 (some centres not stated) | Activity [2]: >80%
25 | 220 nM | CC(OC[C@H](O)CNC(C)(C)Cc1ccc2ccccc2c1)c1ccccc1 (some centres not stated) | 
26 | 360 nM | CC(OC[C@H](O)CNC(C)(C)Cc1ccc2ccccc2c1)c1cccc2ccccc12 (some centres not stated) | 
27 | 74 nM | CC(C)(Cc1ccc2ccccc2c1)NC[C@@H](O)COC(c1ccccc1)C1CCC1 (some centres not stated) | 
28 | 83 nM | Cc1ccccc1[C@@H](OC[C@H](O)CNC(C)(C)Cc1ccc2ccccc2c1)C1CC1 | 
29 | 200 nM | CC(C)C(OC[C@H](O)CNC(C)(C)Cc1ccc2ccccc2c1)c1ccccc1 (some centres not stated) | 
30 | 730 nM | CC(C)(Cc1ccc2ccccc2c1)NC[C@@H](O)COC(c1ccccc1)c1ccccc1 | 
31 | 170 nM | CCCCC(OC[C@H](O)CNC(C)(C)Cc1ccc2ccccc2c1)c1ccccc1 (some centres not stated) | 
32 | 420 nM | CC(OC[C@H](O)CNC(C)(C)Cc1ccc2ccccc2c1)c1ccccn1 (some centres not stated) | 
33 | 2240 nM | CC(C)(Cc1ccc2ccccc2c1)NC[C@@H](O)COC(C)(C)c1ccccc1 | 
34 | 610 nM | CC(C)(Cc1ccc2ccccc2c1)NC[C@@H](O)COC(c1ccccc1)C1CCCCC1 (some centres not stated) | 
35 | > 30000 nM | CC(C)(Cc1ccc2ccccc2c1)NC[C@@H](O)COC(=O)c1ccccc1 | 
